From publication PMC4021451 (Journal of medicinal chemistry, 2012)

Tests used:
[1] = tested on: P31/cis cells (cisplatin-resistant subline); assay: EZ4U viability assay in resistance models, P31/cis; format: cell-based; conditions: read-out: IC50 P31/cis, 96 h exposure
Method in brief: (§1)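 Cells were seeded at 2 × 10^3 per well and allowed to recover for 24 h. Test compound was then added in growth medium and exposed for 96 h. Viable cell proportion was read with the EZ4U kit. Media, all with 10% FBS: SW1573 and 2R120 in DMEM, A2780 and A2780/cis in RPMI 1640, P31 in MEM. Cells were grown at 37 °C in 5% CO2.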

[2] = tested on: A2780/cis cells (cisplatin-selected subline); assay: EZ4U viability assay in resistance models, A2780/cis; format: cell-based; conditions: for IC50: read-out: IC50 A2780/cis, EZ4U assay, 96 h exposure
Method in brief: as §1

[3] = tested on: SW480 (colon adenocarcinoma) cells; assay: MTT cytotoxicity assay, SW480 cells; format: cell-based, human; conditions: read-out: IC50 SW480, 96 h exposure, mean ± SD
Method in brief: (§2)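 Cells were seeded in MEM at 1.5 × 10^3 (CH1), 4.0 × 10^3 (A549) or 2.5 × 10^3 (SW480) per well, given 24 h to resume exponential growth, then exposed to serial dilutions for 96 h. Medium was replaced with RPMI 1640 plus MTT in PBS (5 mg/mL solution) for 4 h, then DMSO. OD was read at 550 nm. At least three independent experiments were run, with triplicates per concentration.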

[4] = tested on: ABCC1-overexpressing 2R120 cells; assay: EZ4U viability assay in resistance models, 2R120; format: cell-based, human; conditions: read-out: IC50 2R120, 96 h exposure
Method in brief: as §1

[5] = tested on: CH1 (ovarian carcinoma) cells; assay: MTT cytotoxicity assay, CH1 cells; format: cell-based, human; conditions: read-out: IC50 CH1, 96 h exposure, mean ± SD
Method in brief: as §2

[6] = tested on: SW1573 cells (chemosensitive parental non-small-cell lung cancer line); assay: EZ4U viability assay in resistance models, SW1573; format: cell-based, human; conditions: read-out: IC50 SW1573, 96 h exposure
Method in brief: as §1

P31 (mesothelioma) cells = assay: EZ4U viability assay in resistance models, P31; format: cell-based; conditions: read-out: IC50 P31, 96 h exposure
Method in brief: as §1

[7] = tested on: A2780 (ovarian carcinoma) cells; assay: EZ4U viability assay in resistance models, A2780; format: cell-based; conditions: read-out: IC50 A2780, 96 h exposure
Method in brief: as §1

A2780 cells = assay: Total Pt uptake levels by ICP-MS; format: cell-based; conditions: 2 h drug exposure
Method in brief: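 A2780 cells (4 × 10^5 per well) settled for 24 h, then were exposed to test compound for 2 h at 37 °C. After two ice-cold PBS washes, cells were lysed in tetramethylammonium hydroxide and diluted in 0.6 N HNO3. Pt was measured by ICP-MS against matrix-matched standards with 1 ppb indium internal standard and corrected for a cell-free blank well. Values are relative mean and SD from at least two independent experiments.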

[8] = Reversed-phase HPLC lipophilicity; format: physicochemical; conditions: RP-HPLC, C18, methanol/15 mM aqueous formic acid, extrapolated to 100% H2O, 25 °C
Method in brief: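 Isocratic runs on a silica-based C18 column (4.6 mm × 250 mm), with methanol/15 mM aqueous formic acid from 5:95 to 50:50 depending on compound polarity. Flow 1.00 mL/min, UV 210 nm. […] Each compound ran at least twice in at least three mobile-phase compositions. log kw came from linear extrapolation of log k' versus methanol fraction.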

[9] = tested on: A549 (non-small-cell lung carcinoma) cells; assay: MTT cytotoxicity assay, A549 cells; format: cell-based, human; conditions: read-out: IC50 A549, 96 h exposure, mean ± SD
Method in brief: as §2

Molecule	IC50 [1] [µM]	IC50 [2] [µM]	IC50 [3] [µM]	IC50 [4] [µM]	IC50 [5] [µM]	IC50 [6] [µM]	IC50 (P31 (mesothelioma) cells) [µM]	IC50 [7] [µM]	-fold resistance A2780/cis ([2]; A2780/cis versus A2780) [fold]	Cellular drug uptake (total Pt levels) (A2780 cells)	log kw [8]	IC50 [9] [µM]
N.N.[Cl][Pt][Cl] [cisplatin]	> 20	3.7 ± 0.3	3.5 ± 0.3	> 20	0.16 ± 0.03	6.5 ± 0.1	4 ± 0.3					
CC(=O)[O-].CC(=O)[O-].N.NC1CCCCC1.[Cl-].[Cl-].[Pt+4] [satraplatin, (OC-6-43)-diacetatoamminedichlorido(cyclohexylamine)platinum(IV)]		5.7 ± 0.2						0.5 ± 0.3	11.4	enhanced drug uptake	1.79 ± 0.01	
(OC-6-54)-Dichlorido(N,N-dimethylethane-1,2-diamine)-hydroxidomethoxidoplatinum(IV) [1b]			40 ± 14		2.5 ± 0.2						0.09 ± 0.01	73 ± 3
